In ChEMBL document CHEMBL3351425, “Lactones from Ficus auriculata and their effects on the proliferation function of primary mouse osteoblasts in vitro” (2014):

Experiments:
Assay type in all cases: functional, Osteoblast
[1] = Induction of cell proliferation in osteoblasts (unknown origin) at 1 uM after 48 hrs by MTT assay relative to untreated control
How it was run: (§1)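 Primary mouse osteoblasts were seeded at 2 × 10^3 cells/well and cultured 24 h, then exposed to compound for 48 h. MTT (5.0 mg/ml) was added for a further 4 h at 37 °C, and formazan was dissolved in DMSO. OD was read at 570 nm. Viability = (OD sample − blank)/(OD untreated control − blank) × 100. The blank was cell-free medium.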

[2] = Induction of cell proliferation in osteoblasts (unknown origin) at 100 uM after 48 hrs by MTT assay relative to untreated control; how it was run: as §1
[3] = Induction of cell proliferation in osteoblasts (unknown origin) at 10 uM after 48 hrs by MTT assay relative to untreated control; how it was run: as §1

Row | SMILES | Activity [1] | Activity [2] | Activity [3]
1 | COc1cc(O)cc2c1C(=O)O[C@H](C)CCCCCCC2 | 3.45% | 51.55% | 14.19%
2 | C[C@@H]1CCCCCCCc2cc(O)cc(O)c2C(=O)O1 | 1.67% | 19.48% | -4.54%
3 | COc1cc(O)cc2c1C(=O)O[C@H](C)CCC(=O)CCCC2 | 2.87% | 3.28% | -4.29%
4 | COC1=CC(=O)C=C2CCCCC(=O)CC[C@@H](C)OC(=O)[C@@]21O | 12.54% | 19.62% | 10.92%
5 | COC1=CC(=O)C=C2CCCC(=O)CCC[C@@H](C)OC(=O)[C@@]21O | 10% | 2.61% | 8.94%
6 | COC1=CC(=O)C=C2CCCCCCC[C@@H](C)OC(=O)[C@@]21O | -7.91% | -68.32% | -43.92%
7 | COc1cc(O)cc2c1C(=O)O[C@H](C)CC[C@@H](O)CCCC2 | 3.97% | 2.1% | -6.67%
8 | [F-].[Na+] [SODIUM FLUORIDE] | 12.15% | 22.54% | 18.76%
